Activity calls are given as the source filed them. No cut-off for these calls is given here.
Tests used:
[1] = target: T1, Estrogen receptor (Homo sapiens) (UniProt P03372); assay: Binding affinity to recombinant human GFP-fused ERalpha LBD (301 to 553 residues) expressed in Escherichia coli BL21(DE3) in presence of 17beta-estradiol by ITC
T1 sequence (whole entry): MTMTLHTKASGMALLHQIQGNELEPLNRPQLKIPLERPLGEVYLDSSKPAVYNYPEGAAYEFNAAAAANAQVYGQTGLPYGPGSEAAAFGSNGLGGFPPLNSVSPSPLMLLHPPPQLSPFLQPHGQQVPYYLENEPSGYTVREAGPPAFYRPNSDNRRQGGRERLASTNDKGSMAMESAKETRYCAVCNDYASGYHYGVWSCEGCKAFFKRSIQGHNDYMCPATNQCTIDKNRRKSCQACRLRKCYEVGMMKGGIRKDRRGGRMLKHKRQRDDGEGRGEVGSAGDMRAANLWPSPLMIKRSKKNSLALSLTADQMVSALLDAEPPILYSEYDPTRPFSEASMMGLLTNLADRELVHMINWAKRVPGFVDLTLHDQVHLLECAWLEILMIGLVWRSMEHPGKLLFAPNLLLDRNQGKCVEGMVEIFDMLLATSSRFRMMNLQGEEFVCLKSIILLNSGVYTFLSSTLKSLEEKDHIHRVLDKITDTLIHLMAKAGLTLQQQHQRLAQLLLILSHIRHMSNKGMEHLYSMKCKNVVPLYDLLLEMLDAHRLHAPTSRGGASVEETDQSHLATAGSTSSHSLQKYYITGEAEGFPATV
Procedure, shortened: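 ITC at 25 °C. 2 μL injections of 50 μM peptide into 5 μM ERα LBD in 50 mM Tris pH 8.0, 150 mM NaCl, 1 mM TCEP, 0.1 mM 17β-estradiol. Binding isotherm fitted for affinity.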

[2] = Drug uptake in human MCF7 cells assessed per million cells at 5 uM after 3 hrs by FACS analysis; type: ADME, cell-based; settings: mcf7, 3 h
Procedure, shortened: (§1)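 Adherent cells seeded overnight, then exposed to 5 μM FITC-labelled peptide or DMSO in FBS-free medium, 3 h, 37 °C. After PBS washes (three), about 10000 cells per sample analysed by flow cytometry; mean cellular fluorescence intensity calculated. More than two independent experiments, SEM.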

[3] = target: T1, Estrogen receptor (Homo sapiens); assay: Binding affinity to recombinant human GFP-fused ERalpha LBD (301 to 553 residues) expressed in Escherichia coli BL21(DE3) in presence of ERalpha inhibitor 4-hydroxytamoxifen by ITC
Procedure, shortened: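 ITC at 25 °C. 50 μM peptide injected in 2 μL steps into 5 μM ERα LBD in 50 mM Tris pH 8.0, 150 mM NaCl, 1 mM TCEP containing 0.1 mM 4-hydroxytamoxifen instead of estradiol. Isotherm fitted.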

Homo sapiens [4] = organism: Homo sapiens; assay: Selectivity ratio of Kd for recombinant human ERbeta LBD (259 to 498 residues) to Kd for recombinant human ERalpha LBD (301 to 553 residues)
Procedure, shortened: (§2)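 Ratio of KD values, each from fluorescence polarization of 10 nM FITC-peptide titrated with the respective LBD after 40 min in the dark at 298 K, with the matching ligand in buffer (10 μM 17β-estradiol, progesterone or vitamin D3).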

[5] = Drug uptake in human U2OS cells assessed per million cells at 5 uM after 3 hrs by FACS analysis; type: ADME, cell-based; procedure, shortened: as §1
[6] = Drug uptake in human MCF7 cell nucleus at 5 uM after 3 hrs in presence of 10 nM E2 by DAPI-staining based confocal laser scanning microscopic analysis
Homo sapiens [7] = organism: Homo sapiens; assay: Selectivity ratio of Kd for recombinant human GST-tagged VDR LBD (156 to 453 residues) to Kd for recombinant human ERalpha LBD (301 to 553 residues); procedure, shortened: as §2

Activity [1]: Active | Drug uptake [2]: Active | Activity [3]: inactive | Selectivity ratio (Homo sapiens [4]): 4.4 | Drug uptake [5]: Active | Drug uptake [6]: Active | Selectivity ratio (Homo sapiens [7]): > 30
Structure (SMILES): CC[C@H](C)[C@@H]1NC(=O)C[C@H](NC(=O)[C@H](CCCNC(=N)N)NC(=O)CCNC(=S)Nc2ccc3c(c2)C(=O)OC32c3ccc(O)cc3Oc3cc(O)ccc32)C(=O)NCC(C(=O)N[C@@H](CCCNC(=N)N)C(=O)NC(CC(C)(C)C)C(=O)NC(CC(C)(C)C)C(=O)N[C@@H](CCC(N)=O)C(N)=O)NC(=O)C(CC(C)(C)C)NC1=O (some centres not stated)
